# From ChEMBL document CHEMBL1811822, “P2-P1' macrocyclization of P2 phenylglycine based HCV NS3 protease inhibitors using ring-closing metathesis” (Bioorg Med Chem, 2011)
# Legend:
# [1] = Inhibition of HCV NS3 protease; parameters: species or system Hepacivirus hominis
# In short: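 Full-length NS3 protein (protease–helicase/NTPase domains) from HCV genotype 1a, wild-type, with a 16-residue NS4A activating-region peptide. Protease activity was read by FRET. Enzyme at 1 nM was incubated 10 min at 30 °C in 50 mM HEPES, pH 7.5. Ki values were derived and reported with standard deviation.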
# [2] = Inhibition of protease activity of full-length HCV genotype 1a NS3 protease by FRET assay
# Hepatitis C virus [3] = assay: Antiviral activity against HCV 1b infected in human HuH7 cells assessed as inhibition of viral replication by luciferase assay; type: functional, organism-based, Hepacivirus hominis; conditions: genotype 1b, Huh-7
# Hepatitis C virus [4] = assay: Antiviral activity against HCV; type: functional, organism-based, Hepacivirus hominis
Ki [2],Compound,further results
,C=CCCCS(=O)(=O)NC(=O)[C@H](CCC)NC(=O)[C@@H](NC(=O)[C@@H](NC(=O)OC(C)(C)C)C(C)(C)C)c1ccc(Oc2cc(-c3ccccc3)nc3cc(OC)ccc23)c(C=C)c1,Ki [1]: 63 nM
,C=CCCCS(=O)(=O)NC(=O)[C@H](CCC)NC(=O)[C@H](NC(=O)[C@@H](NC(=O)OC(C)(C)C)C(C)(C)C)c1ccc(Oc2cc(-c3ccccc3)nc3cc(OC)ccc23)c(C=C)c1,Ki [1]: 48 nM
870 nM,CCC[C@@H]1NC(=O)[C@H](NC(=O)[C@@H](NC(=O)OC(C)(C)C)C(C)(C)C)c2ccc(Oc3cc(-c4ccccc4)nc4cc(OC)ccc34)c(c2)/C=C\CC2(CC2)S(=O)(=O)NC1=O,
190 nM,CCC[C@@H]1NC(=O)[C@@H](NC(=O)[C@@H](NC(=O)OC(C)(C)C)C(C)(C)C)c2ccc(Oc3cc(-c4ccccc4)nc4cc(OC)ccc34)c(c2)/C=C\Cc2ccccc2S(=O)(=O)NC1=O,
170 nM,CCC[C@@H]1NC(=O)[C@@H](NC(=O)[C@@H](NC(=O)OC(C)(C)C)C(C)(C)C)c2ccc(Oc3cc(-c4ccccc4)nc4cc(OC)ccc34)c(c2)/C=C\c2ccccc2S(=O)(=O)NC1=O,
150 nM,CCC[C@@H]1NC(=O)[C@@H](NC(=O)[C@@H](NC(=O)OC(C)(C)C)C(C)(C)C)c2ccc(Oc3cc(-c4ccccc4)nc4cc(OC)ccc34)c(c2)/C=C/c2ccccc2S(=O)(=O)NC1=O,
250 nM,CCC[C@@H]1NC(=O)[C@@H](NC(=O)[C@@H](NC(=O)OC(C)(C)C)C(C)(C)C)c2ccc(Oc3cc(-c4ccccc4)nc4cc(OC)ccc34)c(c2)CCCc2ccccc2S(=O)(=O)NC1=O,
110 nM,CCC[C@@H]1NC(=O)[C@@H](NC(=O)[C@@H](NC(=O)OC(C)(C)C)C(C)(C)C)c2ccc(Oc3cc(-c4ccccc4)nc4cc(OC)ccc34)c(c2)/C=C\CC2(CC2)S(=O)(=O)NC1=O,
390 nM,CCC[C@@H]1NC(=O)[C@@H](NC(=O)[C@@H](NC(=O)OC(C)(C)C)C(C)(C)C)c2ccc(Oc3cc(-c4ccccc4)nc4cc(OC)ccc34)c(c2)/C=C\CCCS(=O)(=O)NC1=O,
240 nM,CCC[C@@H]1NC(=O)[C@@H](NC(=O)[C@@H](NC(=O)OC(C)(C)C)C(C)(C)C)c2ccc(Oc3cc(-c4ccccc4)nc4cc(OC)ccc34)c(c2)/C=C/CCCS(=O)(=O)NC1=O,EC50 (Hepatitis C virus [3]): 6000 nM
760 nM,CCC[C@@H]1NC(=O)[C@H](NC(=O)[C@@H](NC(=O)OC(C)(C)C)C(C)(C)C)c2ccc(Oc3cc(-c4ccccc4)nc4cc(OC)ccc34)c(c2)/C=C\CCCS(=O)(=O)NC1=O,
137 nM,CCC[C@@H]1NC(=O)[C@@H](NC(=O)[C@@H](NC(=O)OC(C)(C)C)C(C)(C)C)c2ccc(Oc3cc(-c4ccccc4)nc4cc(OC)ccc34)c(c2)/C=C\CCS(=O)(=O)NC1=O,
940 nM,CCC[C@@H]1NC(=O)[C@@H](NC(=O)[C@@H](NC(=O)OC(C)(C)C)C(C)(C)C)c2ccc(Oc3cc(-c4ccccc4)nc4cc(OC)ccc34)c(c2)/C=C/CCCCS(=O)(=O)NC1=O,
710 nM,CCC[C@@H]1NC(=O)[C@H](NC(=O)[C@@H](NC(=O)OC(C)(C)C)C(C)(C)C)c2ccc(Oc3cc(-c4ccccc4)nc4cc(OC)ccc34)c(c2)/C=C/CCCCS(=O)(=O)NC1=O,
320 nM,CCC[C@@H]1NC(=O)[C@@H](NC(=O)[C@@H](NC(=O)OC(C)(C)C)C(C)(C)C)c2ccc(Oc3cc(-c4ccccc4)nc4cc(OC)ccc34)c(c2)/C=C\CCCCS(=O)(=O)NC1=O,
570 nM,CCC[C@@H]1NC(=O)[C@@H](NC(=O)[C@@H](NC(=O)OC(C)(C)C)C(C)(C)C)c2ccc(Oc3cc(-c4ccccc4)nc4cc(OC)ccc34)c(c2)CCCCCCS(=O)(=O)NC1=O,
222 nM,CCC[C@@H]1NC(=O)[C@@H](NC(=O)[C@@H](NC(=O)OC(C)(C)C)C(C)(C)C)c2ccc(Oc3cc(-c4ccccc4)nc4cc(OC)ccc34)c(c2)C/C=C/CS(=O)(=O)NC1=O,
470 nM,CCC[C@@H]1NC(=O)[C@@H](NC(=O)[C@@H](NC(=O)OC(C)(C)C)C(C)(C)C)c2ccc(Oc3cc(-c4ccccc4)nc4cc(OC)ccc34)c(c2)C/C=C/CCS(=O)(=O)NC1=O (mixture of isomers),
,COc1ccc2c(O[C@@H]3C[C@H]4C(=O)N[C@]5(C(=O)O)C[C@H]5/C=C\CCCCC[C@H](NC(=O)OC5CCCC5)C(=O)N4C3)cc(-c3csc(NC(C)C)n3)nc2c1 [CILUPREVIR],Ki [1]: 40 nM; EC50 (Hepatitis C virus [4]): 350 nM
,CC(C)(C)OC(=O)N[C@H]1CCCCC/C=C\[C@@H]2C[C@@]2(C(=O)NS(=O)(=O)C2CC2)NC(=O)[C@@H]2C[C@@H](OC(=O)N3Cc4cccc(F)c4C3)CN2C1=O [DANOPREVIR],EC50 (Hepatitis C virus [4]): 0.6 nM
